Data from ChEMBL document CHEMBL4414638, “Structure-Activity Relationship of Peptide-Conjugated Chloramphenicol for Inhibiting Escherichia coli” (J Med Chem, 2019).
≈ marks a conversion by molar mass, not a printed value. Calls of active or inactive are those of the source. No cut-off for these calls is given here.

What was measured:
Escherichia coli [1] = test: Antibacterial activity against Escherichia coli K-12 assessed as reduction in bacterial growth incubated for 16 hrs; assay type: functional; conditions: K-12, 16 h
[2] = Cytotoxicity in human HS5 cells assessed as reduction in cell viability at 0.5 to 50 uM incubated […] relative to chloramphenicol; assay type: cell-based
Summary of the method: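 HS-5 cells were exposed for 24 h to conjugates and chloramphenicol at 20, 200 or 2000 μM, or to comparator antibiotics at 0.5, 5 or 50 μM, and cell viability was then read.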

HEK293 [3] = test: Cytotoxicity in human HEK293 cells assessed as reduction in cell viability at 0.5 uM […] relative to chloramphenicol; assay type: cell-based; conditions: hek293, 0.5 µM
Escherichia coli [4] = test: Antibacterial activity against Escherichia coli K-12 assessed as reduction in bacterial growth incubated for 16 hrs in presence of porcine liver esterase; assay type: functional; conditions: K-12, 16 h
Escherichia coli [5] = test: Antibacterial activity against Escherichia coli K-12 assessed as reduction in bacterial growth incubated for 16 hrs in absence of porcine liver esterase; assay type: functional; conditions: K-12, 16 h
[6] = Drug metabolism in Escherichia coli K-12 lysates assessed as esterase-mediated drug hydrolysis at 200 uM incubated up to 24 hrs by HPLC analysis; assay type: ADME, subcellular, Lysate; conditions: escherichia coli k-12, isolated protein
[7] = Drug metabolism in human HepG2 cells lysates assessed as esterase-mediated drug hydrolysis at 200 uM incubated up to 24 hrs by HPLC analysis; assay type: ADME, subcellular, Lysate; conditions: hepg2, 24 h
[8] = Drug metabolism in Escherichia coli K-12 lysates assessed as esterase-mediated drug hydrolysis by measuring apparent first-order rate constant at 200 uM incubated up to 24 hrs by HPLC analysis; assay type: ADME, subcellular, Lysate; conditions: escherichia coli k-12, isolated protein
Escherichia coli [9] = test: Antibacterial activity against ydgR gene deficient Escherichia coli assessed as reduction in bacterial growth at 0.1 to 100 uM incubated for 16 hrs; assay type: functional, organism-based
Escherichia coli [10] = test: Antibacterial activity against fepA gene deficient Escherichia coli assessed as reduction in bacterial growth at 0.1 to 100 uM incubated for 16 hrs; assay type: functional, organism-based
Escherichia coli [11] = test: Antibacterial activity against ompF gene deficient Escherichia coli assessed as reduction in bacterial growth at 0.1 to 100 uM incubated for 16 hrs; assay type: functional, organism-based
Escherichia coli [12] = test: Antibacterial activity against acrA gene deficient Escherichia coli assessed as reduction in bacterial cell viability at 0.1 to 100 uM incubated for 16 hrs relative to control; assay type: functional
Escherichia coli [13] = test: Antibacterial activity against bioH gene deficient Escherichia coli assessed as reduction in bacterial growth at 0.1 to 100 uM incubated for 16 hrs; assay type: functional, organism-based
Escherichia coli [14] = test: Antibacterial activity against yjfP gene deficient Escherichia coli assessed as reduction in bacterial growth at 0.1 to 100 uM incubated for 16 hrs; assay type: functional, organism-based
Escherichia coli [15] = test: Antibacterial activity against frsA gene deficient Escherichia coli assessed as reduction in bacterial growth at 0.1 to 100 uM incubated for 16 hrs; assay type: functional, organism-based
Escherichia coli [16] = test: Antibacterial activity against ybfF gene deficient Escherichia coli assessed as reduction in bacterial growth at 0.1 to 100 uM incubated for 16 hrs; assay type: functional, organism-based
Escherichia coli [17] = test: Antibacterial activity against yfbB gene deficient Escherichia coli assessed as reduction in bacterial growth at 0.1 to 100 uM incubated for 16 hrs; assay type: functional, organism-based
Escherichia coli [18] = test: Antibacterial activity against ypfH gene deficient Escherichia coli assessed as reduction in bacterial growth at 0.1 to 100 uM incubated for 16 hrs; assay type: functional, organism-based
Escherichia coli [19] = test: Antibacterial activity against yeiG gene deficient Escherichia coli assessed as reduction in bacterial growth at 0.1 to 100 uM incubated for 16 hrs; assay type: functional, organism-based
Escherichia coli [20] = test: Antibacterial activity against yqiA gene deficient Escherichia coli assessed as reduction in bacterial growth at 0.1 to 100 uM incubated for 16 hrs; assay type: functional, organism-based
[21] = Drug metabolism in human serum assessed as formation of chloramphenicol at 200 uM at 37 degC after 24 hrs by LC-MS analysis relative to control
[22] = Cytotoxicity in human HS5 cells assessed as reduction in cell viability at 20 uM to 2 mM incubated up to […]rs relative to chloramphenicol; assay type: cell-based
HEK293 [23] = test: Cytotoxicity in human HEK293 cells assessed as reduction in cell viability at 20 uM […] relative to chloramphenicol; assay type: cell-based; conditions: hek293, 20 µM
[24] = Drug metabolism in human serum assessed as formation of chloramphenicol at 200 uM at 37 degC after 2 hrs by LC-MS analysis relative to control

SMILES	MIC (Escherichia coli [1])	Activity [2]	MIC (Escherichia coli [4]) [µM]	MIC (Escherichia coli [5]) [µM]	Drug metabolism [6]	Drug metabolism [7]	K [8] [h⁻¹]	Activity (Escherichia coli [9])	Activity (Escherichia coli [10])	Activity (Escherichia coli [11])	Activity (Escherichia coli [12]) [%]	Activity (Escherichia coli [13])	Activity (Escherichia coli [14])	Activity (Escherichia coli [15])	Activity (Escherichia coli [16])	Activity (Escherichia coli [17])	Activity (Escherichia coli [18])	Activity (Escherichia coli [19])	Activity (Escherichia coli [20])	Drug metabolism [21]	further results
COc1cc(Cc2cnc(N)nc2N)cc(OC)c1OC [TRIMETHOPRIM]	1 µg/mL	Non-Toxic																			Activity (HEK293 [3]): Toxic
O=C(O)CNC(=O)[C@@H](CO)NC(=O)CCC(=O)OC[C@@H](NC(=O)C(Cl)Cl)[C@H](O)c1ccc([N+](=O)[O-])cc1	40 µM		40	40 (≈ 22.7 µg/mL)	Metabolite_Detected	Metabolite_Detected	1.267	Active	Active	Active	40	inactive	inactive	inactive	inactive	inactive	inactive	inactive	inactive	Metabolite_Detected	
CC[C@H]1OC(=O)[C@H](C)C(=O)[C@H](C)[C@@H](O[C@@H]2O[C@H](C)C[C@H](N(C)C)[C@H]2O)[C@](C)(OC)C[C@@H](C)C(=O)[C@H](C)[C@H]2N(CCCCn3cnc(-c4cccnc4)c3)C(=O)O[C@]12C [TELITHROMYCIN]	0.6 µg/mL	Non-Toxic																			Activity (HEK293 [3]): Toxic
O=C(O)c1cn(C2CC2)c2cc(N3CCNCC3)c(F)cc2c1=O [CIPROFLOXACIN]		Non-Toxic																			Activity (HEK293 [3]): Toxic
NCCCC[C@H](NC(=O)CNC(=O)CCC(=O)OC[C@@H](NC(=O)C(Cl)Cl)[C@H](O)c1ccc([N+](=O)[O-])cc1)C(=O)O	20 µM																			Metabolite_Detected	Activity [22]: Non-Toxic; Activity (HEK293 [23]): Toxic; Drug metabolism [24]: Metabolite_Detected
O=C(CCC(=O)OC[C@@H](NC(=O)C(Cl)Cl)[C@H](O)c1ccc([N+](=O)[O-])cc1)NCC(=O)NCC(=O)N[C@H](Cc1ccccc1)C(=O)O	20 µM																			Metabolite_Detected	Activity [22]: Non-Toxic; Activity (HEK293 [23]): Toxic; Drug metabolism [24]: Metabolite_Detected
NCCCC[C@H](NC(=O)[C@H](CCCCN)NC(=O)CCC(=O)OC[C@@H](NC(=O)C(Cl)Cl)[C@H](O)c1ccc([N+](=O)[O-])cc1)C(=O)O	200 µM		200	200 (≈ 136 µg/mL)	Metabolite_Detected	Metabolite_Detected	0.31	Active	Active	Active	50	inactive	inactive	inactive	inactive	inactive	inactive	inactive	inactive	Metabolite_Detected	
NCCCC[C@@H](NC(=O)[C@@H](CCCCN)NC(=O)CCC(=O)OC[C@@H](NC(=O)C(Cl)Cl)[C@H](O)c1ccc([N+](=O)[O-])cc1)C(=O)O	200 µM		100	200 (≈ 136 µg/mL)	Metabolite_Detected	Metabolite_Detected	0.317	Active	Active	Active	20	inactive	inactive	inactive	inactive	inactive	inactive	inactive	inactive	Metabolite_Detected	
O=C(CCC(=O)OC[C@@H](NC(=O)C(Cl)Cl)[C@H](O)c1ccc([N+](=O)[O-])cc1)NCC(=O)N[C@H](CO)C(=O)O	20 µM		20	20 (≈ 11.3 µg/mL)	Metabolite_Detected	Metabolite_Detected	3.763	Active	Active	Active	30	inactive	inactive	inactive	inactive	inactive	inactive	inactive	inactive	Metabolite_Detected	Activity [22]: Non-Toxic; Activity (HEK293 [23]): Toxic; Drug metabolism [24]: Metabolite_Detected
